PLC-gamma1 inh: blocks human PLC-gamma1 enzyme activity | P19174 | purified PLC-gamma1, fluorogenic substrate, fluorescence | inhibition, % at 12.2 µM | 370,000 compounds, 0.84% hits | AID 720700; in the data active = inhibition above about 9.5%
ADAM10 inh: ADAM10 inhibition, QFRET primary screen; O14672; recombinant ADAM10, EDANS/DABCYL FRET peptide cleavage, 3 h; inhibition, % at 7 µM; 370,000 compounds, 0.62% hits; AID 720582;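 active = inhibition above a per-campaign cutoff equal to the mean of compounds falling between control-based bounds plus 3 SD, cut at about 20% in these data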;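 also: 0% = DMSO wells while the 100% control is not disclosed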
Tb MetRS inh: Trypanosoma brucei MetRS inhibition. AID 624268. purified T. brucei MetRS, ATP depletion, Kinase-Glo luminescence. inhibition, % at 11.9 µM. 360,000 compounds, 0.4% hits;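 active = inhibition above a per-plate cutoff of the control wells' mean inhibition plus 3 SD, cut at about 5.5% in these data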;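 also: 0% = DMSO wells median and 100% = median of wells with control inhibitor compound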
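Dosing: 11.9 µM compound single dose, 0.9% DMSO; Assay system: purified T. brucei MetRS enzyme; Measured by: Kinase-Glo luciferase luminescence reporting remaining unconsumed ATP; Schedule: 15 min plus 2 h at 25 °C.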
PLC-beta3 inh: blocks human PLC-beta3 enzyme activity; Q01970; Purified PLC-beta3, fluorogenic substrate, fluorescence; inhibition, % at 12.2 µM; 370,000 compounds, 0.18% hits; AID 720704; in the data active = inhibition above about 11%;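 also: 0% = median of compound wells on plate and 100% = full blocker control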
Target sequence (Q01970 whole entry, looked up): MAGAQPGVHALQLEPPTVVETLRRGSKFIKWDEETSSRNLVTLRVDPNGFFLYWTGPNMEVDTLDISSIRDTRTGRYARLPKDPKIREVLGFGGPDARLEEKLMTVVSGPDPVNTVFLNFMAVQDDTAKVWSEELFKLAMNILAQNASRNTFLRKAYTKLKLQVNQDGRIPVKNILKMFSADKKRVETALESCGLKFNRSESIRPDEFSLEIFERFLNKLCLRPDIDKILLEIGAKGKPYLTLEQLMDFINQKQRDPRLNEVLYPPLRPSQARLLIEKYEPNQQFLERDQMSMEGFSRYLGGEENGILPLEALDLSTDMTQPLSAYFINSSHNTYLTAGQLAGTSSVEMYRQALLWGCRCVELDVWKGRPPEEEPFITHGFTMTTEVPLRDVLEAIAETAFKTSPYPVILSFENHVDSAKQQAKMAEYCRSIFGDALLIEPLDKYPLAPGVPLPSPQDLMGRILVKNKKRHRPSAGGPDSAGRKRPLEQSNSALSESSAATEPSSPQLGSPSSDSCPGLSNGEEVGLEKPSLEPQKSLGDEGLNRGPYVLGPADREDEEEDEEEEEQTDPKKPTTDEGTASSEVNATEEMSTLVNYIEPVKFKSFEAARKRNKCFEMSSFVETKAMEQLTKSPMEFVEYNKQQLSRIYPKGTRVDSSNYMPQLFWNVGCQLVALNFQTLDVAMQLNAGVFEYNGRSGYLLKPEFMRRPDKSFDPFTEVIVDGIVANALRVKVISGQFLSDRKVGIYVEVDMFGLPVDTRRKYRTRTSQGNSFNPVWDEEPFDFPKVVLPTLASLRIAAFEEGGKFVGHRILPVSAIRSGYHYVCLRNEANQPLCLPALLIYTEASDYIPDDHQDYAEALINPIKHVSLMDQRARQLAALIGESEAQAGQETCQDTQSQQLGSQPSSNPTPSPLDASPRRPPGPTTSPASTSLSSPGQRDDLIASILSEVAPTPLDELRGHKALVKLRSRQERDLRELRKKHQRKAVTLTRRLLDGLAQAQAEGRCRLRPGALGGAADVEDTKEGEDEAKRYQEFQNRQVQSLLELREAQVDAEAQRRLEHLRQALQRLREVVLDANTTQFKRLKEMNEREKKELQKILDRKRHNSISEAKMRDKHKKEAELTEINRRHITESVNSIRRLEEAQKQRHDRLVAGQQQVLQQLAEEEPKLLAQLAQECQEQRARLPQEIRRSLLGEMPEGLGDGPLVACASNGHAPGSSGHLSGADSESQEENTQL
ADAM17 inh: inhibitors of human ADAM17; P78536; recombinant ADAM17, EDANS/DABCYL FRET peptide cleavage; inhibition, % at 6.95 µM; 370,000 compounds, 0.83% hits; AID 720648;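 active = inhibition above the mean of compounds lying between control limits plus 3 SD, set per campaign, cut at about 8.5% in these data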;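 also: 0% = DMSO-only wells as the low control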
ADAM10 confirm: human ADAM10 inhibition, confirmation; shares compounds with ADAM10 inh; ADAM10 QFRET peptide cleavage, EDANS fluorescence; inhibition, % at 6.95 µM; 2,100 compounds, 1% hits;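 active = inhibition above about 20% chosen separately for each screening run, limit read from the data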;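 also: 0% = DMSO wells and 100% = marimastat wells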
ADAM17 counter: inhibits human ADAM17 in ADAM10 exosite counter-screen | shares compounds with ADAM10 inh | ADAM17 QFRET peptide cleavage, EDANS fluorescence | inhibition, % at 6.95 µM | 2,100 compounds, 0.5% hits | AID 743214;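 active = mean triplicate inhibition above the solvent-only control wells' mean plus 3 SD, cut at about 12% in these data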;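 also: 0% = DMSO wells and 100% = marimastat wells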
ADAM10 counter: counter-screen for ADAM17 exosite inhibitors: inhibitors of human ADAM10 | recombinant ADAM10, EDANS/DABCYL FRET peptide cleavage, 3 h | shares compounds with ADAM17 inh | inhibition, % at 6.95 µM | 2,900 compounds, 47% hits;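 active = mean inhibition over the triplicate runs exceeds the activity threshold set in the earlier primary screen, cut at about 20% in these data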;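 also: 0% = DMSO wells and 100% = marimastat wells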
ADAM17 confirm: human ADAM17 inhibition, confirmation. inhibition, % at 6.95 µM. shares compounds with ADAM17 inh. recombinant ADAM17, EDANS/DABCYL QFRET peptide cleavage. 2,900 compounds, 65% hits;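 active = mean inhibition across replicates above the hit cutoff set in the primary screen, cut at about 8.5% in these data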;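 also: 0% = DMSO wells and 100% = marimastat wells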
The depositor's hits bear a star; . = no result shown. An excerpt weighted towards active compounds, which were near 2.3% of everything screened.

SMILES | PLC-gamma1 inh | ADAM10 inh | Tb MetRS inh | PLC-beta3 inh | ADAM17 inh | ADAM10 confirm | ADAM17 counter | ADAM10 counter | ADAM17 confirm
CC(C)(C)c1ccc(C(O)c2ncc(-c3ccc(F)cc3)[nH]2)cc1 (configuration not stated) | 0.3 | -2.7 | -0.4 | -0.2 | 0.0 | . | . | . | .
COCOCCn1cc(CN2CCS(=O)(=O)N(Cc3ccc(-c4ccc(C)cc4)cc3)C(C)C2=O)nn1 (configuration not stated) | -2.1 | 8.5 | -1.3 | -4.3 | 6.4 | . | . | . | .
CCOc1ccc(NS(=O)(=O)c2cc(NC(=O)c3ccc(C)cc3)ccc2Cl)cc1 | 3.7 | 27.6* | 0.5 | 1.5 | 12.7* | 7.6 | 2.4 | 38.6* | 22.0*
CC(C)(C)OC(=O)NCCCCCNC(=O)c1[nH]cnc1C(=O)Nc1ccc(Cl)cc1 | 0.6 | 30.6* | -0.2 | 4.7 | 13.7* | 5.4 | 1.6 | 39.1* | 21.8*
CC(=O)OC12CCCN(C1)/C(=C/c1cccc(Cl)c1)C2 (configuration not stated) | 3.7 | 2.7 | . | 1.3 | -5.9 | . | . | . | .
O[C@@H]1CN(Cc2cccs2)[C@@H](c2ccc(Cl)cc2)C[C@H]1n1cc(C2CC2)nn1 | 1.4 | 7.8 | -0.4 | 6.4 | 5.2 | . | . | . | .
COCOCCn1cc(CN2CCS(=O)(=O)N(Cc3ccc(-c4ccc(Cl)c(Cl)c4)cc3)C(C)C2=O)nn1 (configuration not stated) | 2.2 | 23.4* | -0.9 | 0.2 | 11.2* | 7.0 | 1.9 | 35.3* | 18.5*
CCN(CC)S(=O)(=O)c1cccc(NC(=O)COc2ccc(C#N)cc2OC)c1 | 0.6 | 7.2 | -1.2 | 2.3 | 3.5 | . | . | . | .
COc1ccc(N(CC(O)Cn2c3ccccc3c3ccccc32)S(=O)(=O)c2ccccc2)cc1 (configuration not stated) | -12.8 | 31.3* | -1.7 | -15.2 | 13.1* | 191.1* | 41.1* | -2.9 | 12.4*
O=C(COC(=O)c1cc([N+](=O)[O-])ccc1N1CCOCC1)Nc1cccc(F)c1 | 2.5 | 1.8 | 0.1 | -7.7 | 0.8 | . | . | . | .
Nc1c(-c2cccc([N+](=O)[O-])c2)nc2ccccn12 | -4.8 | -2.7 | -0.3 | -22.2 | 0.4 | . | . | . | .
CC(C)C[C@H](NC1(C(=O)NC2CCCCC2)CCCCC1)C(=O)NCC(c1ccccc1)c1ccccc1 | -0.5 | 2.6 | . | -1.0 | -1.1 | . | . | . | .
Fc1cccc(Cc2c(-c3ccccc3)nc3ccc(Cl)cn23)c1 | -2.3 | -14.8 | 0.2 | -8.3 | -2.0 | . | . | . | .
CCn1c2ccccc2c2cc(NC(=O)COC(=O)c3ccc(F)cc3Cl)ccc21 | -1.0 | -1.5 | . | 2.1 | -2.9 | . | . | . | .
O=C(c1cccs1)N1CCc2c([nH]c3ccccc23)C1c1ccc(Cl)cc1 (configuration not stated) | 6.8 | 30.9* | 1.1 | 8.5 | 18.8* | 14.3 | 4.5 | 14.7 | 11.3*
COc1ccc(CCNc2oc(COc3ccc(F)cc3)nc2C#N)cc1 | 4.5 | 23.6* | -0.2 | 2.4 | 10.0* | 9.7 | 2.7 | 32.7* | 18.4*
COc1cc(CN2CCN(c3cccc(C)c3C)CC2)cc(Br)c1O | 2.9 | 23.5* | -0.1 | 8.2 | 9.8* | 3.0 | 1.6 | 22.4* | 10.7*
NC(=O)c1ncn([C@@H]2O[C@H](C(=O)N[C@H](Cc3c[nH]c4ccccc34)C(=O)N3CCN(C(=O)C4CC4)CC3)[C@@H](O)[C@H]2O)n1 | 1.9 | -12.2 | . | 2.8 | -5.4 | . | . | . | .
CCCCN1CCCCC1(C)C(=O)NCc1ccc2c(c1)OCO2 (configuration not stated) | -0.1 | 4.8 | 0.5 | 0.9 | -0.5 | . | . | . | .
O=C(O)c1ccccc1/C=N/NC(=O)C1CCCCC1 | 5.2 | 6.2 | -0.8 | -2.9 | 2.8 | . | . | . | .
Cc1ccc(CNC(=O)CCc2cn(C)c3ccccc23)cc1 | 1.3 | 3.9 | -0.5 | -4.1 | -0.8 | . | . | . | .
C=C[C@@H]1c2ccccc2N(S(=O)(=O)c2ccc(C)cc2)[C@H](c2ccc(C(=O)OC)cc2)C1(C#N)C#N | -2.0 | -4.1 | 0.0 | -2.2 | -5.2 | . | . | . | .
CCOC(=O)c1ccc(NC(=O)COC(=O)c2cccc(Oc3ccccc3)c2)cc1 | -1.8 | 28.1* | -0.4 | -0.1 | 12.7* | 8.6 | 2.7 | 26.9* | 14.3*
O=C(Nc1ccc(Nc2ccccc2)cc1)c1c(F)c(F)c(F)c(F)c1F | -0.4 | 20.2* | 3.5 | -11.2 | 14.4* | 4.9 | 0.6 | 29.6* | 14.3*
O=C(/C=C/C=C/c1ccccc1)CC1(O)C(=O)N(CCc2ccccc2)c2ccccc21 (configuration not stated) | 8.6 | 20.8* | -1.2 | 0.1 | 9.3* | 4.8 | 2.8 | 36.2* | 18.8*
SMILES | PLC-gamma1 inh | ADAM10 inh | Tb MetRS inh | PLC-beta3 inh | ADAM17 inh | ADAM10 confirm | ADAM17 counter | ADAM10 counter | ADAM17 confirm
O=C(/C=C/c1ccc(Cl)cc1Cl)NCCSc1ccccc1 | 3.7 | 24.6* | 1.2 | 2.8 | 10.5* | 6.2 | 1.6 | 23.4* | 16.8*
O=C(c1ccc(Cl)c(Cl)c1)N1CCC(=O)N(C(COCc2ccc(Cl)cc2)Cc2ccccc2)CC1 (configuration not stated) | 12.1* | 20.5* | -0.3 | 5.2 | 9.5* | 10.3 | 3.4 | 33.9* | 15.7*
CCOC(=O)c1sc(NC(=O)CSc2n[nH]c(CC(C)C)n2)nc1C | 7.1 | 27.3* | -0.4 | 8.2 | 8.8* | 0.3 | -0.1 | 5.5 | -1.7
CCOc1ccc(C(=O)NC(C(=O)NCC2CCCO2)C(C)C)cc1 (configuration not stated) | -2.7 | 1.6 | -0.2 | -9.3 | -4.8 | . | . | . | .
CC(C)=C[C@H]1C[C@H](C)[C@H]2CC[C@H](C)c3c(O[C@@H]4OC[C@@H](O)[C@H](O)C4O)c(O)c(C)c1c32 (some centres not stated) | 3.0 | 30.3* | -0.3 | 4.9 | 21.1* | 6.4 | 2.7 | 15.3 | 9.1*
Cc1nc(NC(=O)C(C)(C)C)sc1C(=O)Cn1cc(-c2ccc(C(C)(C)C)cc2)nn1 | -3.1 | -11.0 | -0.9 | -0.3 | -2.4 | . | . | . | .
Cc1ccc(-c2onc(C)c2C)cc1S(=O)(=O)N1CCOc2ccccc21 | 5.8 | 21.2* | 0.0 | -7.1 | 14.4* | 6.0 | 2.2 | 7.9 | 5.8
COc1ccc(OC)c(-n2c(-c3cc(-c4ccc(F)cc4)n[nH]3)n[nH]c2=S)c1 | 2.4 | 20.1* | -0.5 | 2.5 | 9.3* | 1.1 | 0.7 | 0.4 | 3.2
